Assay results as given in ChEMBL document CHEMBL2401679, “Synthesis and on-target antibacterial activity of novel 3-elongated arylalkoxybenzamide derivatives as inhibitors of the bacterial cell division protein FtsZ” (2013).
In brackets after ≈: the same amount, converted by molar mass.

The compounds below were run on Bacillus subtilis (assay: Ratio of compound MIC to 3-MBA MIC for penicillin-susceptible Bacillus subtilis ATCC 9372). Settings: not given.
Assay type: functional

`NC(=O)c1cccc(OCCCCCCCl)c1` showed a Ratio of 256.

The compounds below were run on Bacillus subtilis (assay: Ratio of compound to 3-MBA for inhibition of cell division in penicillin-susceptible Bacillus subtilis ATCC 9372). Settings: not given.
Assay type: functional

`NC(=O)c1cccc(OCCCCCCCl)c1` showed a Ratio of 128.

Each compound was assayed on Streptococcus pyogenes (assay: Antibacterial activity against penicillin-susceptible Streptococcus pyogenes after 24 hrs by broth microdilution method). Settings: not given.
Assay type: functional
How it was run: (§1)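 MIC by broth microdilution following the NCCLS standard method. Test strains were penicillin-susceptible: B. subtilis ATCC9372, S. aureus ATCC25923, S. pneumoniae ATCC49619 and Streptococcus pyogenes PS.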

`NC(=O)c1cccc(OCCBr)c1` and `NC(=O)c1cccc(OCCCBr)c1` cannot be ordered by MIC: over 128 µg/mL for the first, over 128 µg/mL for the second.

`NC(=O)c1cccc(OCCCCSc2nc3ccccc3s2)c1` and `NC(=O)c1cccc(OCCCSc2nc3ccccc3s2)c1` cannot be ordered by MIC: over 128 µg/mL for the first, over 128 µg/mL for the second.

`CCOCCCCCOc1cccc(C(N)=O)c1` and `NC(=O)c1cccc(OCCCCCCCl)c1` cannot be ordered by MIC: over 128 µg/mL for the first, over 128 µg/mL for the second.

`NC(=O)c1cccc(OCCCCn2ccnc2)c1` and `NC(=O)c1cccc(OCCCCl)c1` cannot be ordered by MIC: over 128 µg/mL for the first, over 128 µg/mL for the second.

These compounds were tested on Streptococcus pneumoniae (assay: Antibacterial activity against penicillin-susceptible Streptococcus pneumoniae ATCC 49619 after 24 hrs by broth microdilution method). Settings: ATCC 49619, 24 h.
Assay type: functional
How it was run: as §1

`NC(=O)c1cccc(OCCBr)c1` and `NC(=O)c1cccc(OCCCBr)c1` cannot be ordered by MIC: over 128 µg/mL for the first, over 128 µg/mL for the second.

`NC(=O)c1cccc(OCCCCSc2nc3ccccc3s2)c1` and `NC(=O)c1cccc(OCCCSc2nc3ccccc3s2)c1` cannot be ordered by MIC: over 128 µg/mL for the first, over 128 µg/mL for the second.

`CCOCCCCCOc1cccc(C(N)=O)c1` and `NC(=O)c1cccc(OCCCCCCCl)c1` cannot be ordered by MIC: over 128 µg/mL for the first, over 128 µg/mL for the second.

`NC(=O)c1cccc(OCCCCn2ccnc2)c1` and `NC(=O)c1cccc(OCCCCl)c1` cannot be ordered by MIC: over 128 µg/mL for the first, over 128 µg/mL for the second.

Each compound was assayed on Staphylococcus aureus (assay: Antibacterial activity against penicillin-resistant Staphylococcus aureus clinical isolate after 24 hrs by broth microdilution method). Settings: not given.
Assay type: functional
How it was run: (§2)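 MIC by standard broth microdilution following NCCLS recommendations. S. aureus ATCC29213 is a […] strain. The S. aureus PR strain is a penicillin-resistant clinical isolate that has not been characterized. The MIC was taken as the in vitro antibacterial activity value.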

`NC(=O)c1cccc(OCCBr)c1` and `NC(=O)c1cccc(OCCCBr)c1` are the same in MIC: 128 µg/mL (≈ 524 µM) for the first, 128 µg/mL (≈ 496 µM) for the second.

`NC(=O)c1cccc(OCCCCSc2nc3ccccc3s2)c1` and `NC(=O)c1cccc(OCCCSc2nc3ccccc3s2)c1` cannot be ordered by MIC: over 128 µg/mL for the first, over 128 µg/mL for the second.

Going from `CCOCCCCCOc1cccc(C(N)=O)c1` to `NC(=O)c1cccc(OCCCCCCCl)c1`, the MIC falls from 64 µg/mL (≈ 255 µM) to 32 µg/mL (≈ 125 µM) (2-fold).

First: NC(=O)c1cccc(OCCCCn2ccnc2)c1
Second: NC(=O)c1cccc(OCCCCl)c1
The MIC of the first is higher: over 128 µg/mL for the first, 64 µg/mL (≈ 300 µM) for the second.

The compounds below were run on Staphylococcus aureus (assay: Antibacterial activity against penicillin-susceptible Staphylococcus aureus ATCC 25923 after 24 hrs by broth microdilution method). Settings: ATCC 25923, 24 h.
Assay type: functional
How it was run: as §1

`NC(=O)c1cccc(OCCBr)c1` and `NC(=O)c1cccc(OCCCBr)c1` are the same in MIC: 64 µg/mL (≈ 262 µM) for the first, 64 µg/mL (≈ 248 µM) for the second.

First: NC(=O)c1cccc(OCCCCSc2nc3ccccc3s2)c1
Second: NC(=O)c1cccc(OCCCSc2nc3ccccc3s2)c1
The MIC of the first is 2-fold higher: 1020 µg/mL (≈ 2860 µM) for the first, 512 µg/mL (≈ 1490 µM) for the second.

Going from `CCOCCCCCOc1cccc(C(N)=O)c1` to `NC(=O)c1cccc(OCCCCCCCl)c1`, the MIC falls from 64 µg/mL (≈ 255 µM) to 32 µg/mL (≈ 125 µM) (2-fold).

Going from `NC(=O)c1cccc(OCCCCn2ccnc2)c1` to `NC(=O)c1cccc(OCCCCl)c1`, the MIC falls from 256 µg/mL (≈ 987 µM) to 64 µg/mL (≈ 300 µM) (4-fold).

These compounds were tested on Staphylococcus aureus (assay: Antibacterial activity against […] Staphylococcus aureus ATCC 29213 after 24 hrs by broth microdilution method). Settings: ATCC 29213, 24 h.
Assay type: functional
How it was run: as §2

First: NC(=O)c1cccc(OCCBr)c1
Second: NC(=O)c1cccc(OCCCBr)c1
The MIC of the first is 2-fold higher: 128 µg/mL (≈ 524 µM) for the first, 64 µg/mL (≈ 248 µM) for the second.

`NC(=O)c1cccc(OCCCCSc2nc3ccccc3s2)c1` and `NC(=O)c1cccc(OCCCSc2nc3ccccc3s2)c1` cannot be ordered by MIC: over 128 µg/mL for the first, over 128 µg/mL for the second.

`CCOCCCCCOc1cccc(C(N)=O)c1` and `NC(=O)c1cccc(OCCCCCCCl)c1` are the same in MIC: 64 µg/mL (≈ 255 µM) for the first, 64 µg/mL (≈ 250 µM) for the second.

First: NC(=O)c1cccc(OCCCCn2ccnc2)c1
Second: NC(=O)c1cccc(OCCCCl)c1
The MIC of the first is higher: over 128 µg/mL for the first, 64 µg/mL (≈ 300 µM) for the second.

The compounds below were run on Bacillus subtilis (assay: Antibacterial activity against penicillin-susceptible Bacillus subtilis ATCC 9372 after 24 hrs by broth microdilution method). Settings: ATCC 9372, 24 h.
Assay type: functional
How it was run: as §1

`NC(=O)c1cccc(OCCBr)c1` and `NC(=O)c1cccc(OCCCBr)c1` are the same in MIC: 128 µg/mL (≈ 524 µM) for the first, 128 µg/mL (≈ 496 µM) for the second.

Going from `NC(=O)c1cccc(OCCCCSc2nc3ccccc3s2)c1` to `NC(=O)c1cccc(OCCCSc2nc3ccccc3s2)c1`, the MIC rises from 128 µg/mL (≈ 357 µM) to 512 µg/mL (≈ 1490 µM) (4-fold).

Compared with `CCOCCCCCOc1cccc(C(N)=O)c1`, `NC(=O)c1cccc(OCCCCCCCl)c1` is 4-fold lower in MIC: 64 µg/mL (≈ 255 µM) for the first, 16 µg/mL (≈ 62.6 µM) for the second.

`NC(=O)c1cccc(OCCCCn2ccnc2)c1` and `NC(=O)c1cccc(OCCCCl)c1` are the same in MIC: 128 µg/mL (≈ 494 µM) for the first, 128 µg/mL (≈ 599 µM) for the second.

The compounds below were run on Staphylococcus aureus (assay: Inhibition of cell division in penicillin-susceptible Staphylococcus aureus ATCC 25923 assessed as lowest concentration required to ballooning after 5 hrs by phase-contrast light microscopy analysis). Settings: not given.
Assay type: functional
How it was run: (§3)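 Cell morphology of B. subtilis ATCC9372 or S. aureus ATCC25923 was examined by phase-contrast light microscopy. The value recorded is the lowest compound concentration at which B. subtilis filamentation or S. aureus ballooning appeared. This is taken as on-target cell division inhibition.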

First: NC(=O)c1cccc(OCCBr)c1
Second: NC(=O)c1cccc(OCCCBr)c1
The INH of the first is 2-fold lower: 16 µg/mL for the first, 32 µg/mL for the second.

Compared with `NC(=O)c1cccc(OCCCCSc2nc3ccccc3s2)c1`, `NC(=O)c1cccc(OCCCSc2nc3ccccc3s2)c1` is 2-fold lower in INH: 512 µg/mL for the first, 256 µg/mL for the second.

Compared with `CCOCCCCCOc1cccc(C(N)=O)c1`, `NC(=O)c1cccc(OCCCCCCCl)c1` is 4-fold lower in INH: 128 µg/mL for the first, 32 µg/mL for the second.

First: NC(=O)c1cccc(OCCCCn2ccnc2)c1
Second: NC(=O)c1cccc(OCCCCl)c1
The INH of the first is 2-fold higher: 128 µg/mL for the first, 64 µg/mL for the second.

What follows are compounds tested on Bacillus subtilis (assay: Inhibition of cell division in penicillin-susceptible Bacillus subtilis ATCC 9372 assessed as lowest concentration required to filamentation after 5 hrs by phase-contrast light microscopy analysis). Settings: not given.
Assay type: functional
How it was run: as §3

First: NC(=O)c1cccc(OCCBr)c1
Second: NC(=O)c1cccc(OCCCBr)c1
The INH of the first is 2-fold lower: 64 µg/mL for the first, 128 µg/mL for the second.

Going from `NC(=O)c1cccc(OCCCCSc2nc3ccccc3s2)c1` to `NC(=O)c1cccc(OCCCSc2nc3ccccc3s2)c1`, the INH rises from 128 µg/mL to 512 µg/mL (4-fold).

First: CCOCCCCCOc1cccc(C(N)=O)c1
Second: NC(=O)c1cccc(OCCCCCCCl)c1
The INH of the first is 16-fold higher: 64 µg/mL for the first, 4 µg/mL for the second.

First: NC(=O)c1cccc(OCCCCn2ccnc2)c1
Second: NC(=O)c1cccc(OCCCCl)c1
The INH of the first is 2-fold higher: 128 µg/mL for the first, 64 µg/mL for the second.
